Beta cell apopt = inhibitors of cytokine-induced beta cell apoptosis, primary screen, luminescence; INS-1E cytokine-induced death, ATP luminescence, 48 h; percent of positive-control rescue, neutral wells zero; protection from apoptosis, % (no concentration beside the values); actives 0.8% (n = 300,000); AID 435005, 2010;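 active means Every replicate reaches about 75%, or at least half do and their mean reaches it too, limit read from the data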;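 further: higher means more ATP so stronger rescue from cytokine killing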
CSC inhib = cancer stem cell viability inhibitors, primary screen, luminescence; cancer stem cell-like cells viability; inhibition, % at 7.5 µM; actives 1.1% (n = 300,000); AID 2717, 2010; in the data active means inhibition above about 75%; tested in HMLE shEcad cells
Calb FLC = C. albicans growth inhibition with fluconazole, primary screen, CaCi-2 strain, Alamar Blue fluorescence; C. albicans CaCi-2 (fluconazole-resistant clinical isolate) + fluconazole, 48 h; growth inhibition, % (test concentration not listed); actives 0.57% (n = 300,000); AID 1979, 2009;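 active means growth inhibition above about 58% in most replicates, limit read from the data, passing the limit was not always enough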;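 further: all wells also contain fluconazole at 8 µg/ml as a sub-toxic cotreatment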
Mdm2-MdmX inh = inhibitors of human Mdm2-MdmX association, primary screen, cell-based, luminescence, split luciferase, SaOS-2, uHTS; SaOS-2 split-luciferase Mdm2/MdmX complementation; Protein Mdm4 (Homo sapiens) + E3 ubiquitin-protein ligase Mdm2 (Homo sapiens), …; inhibition, % at 8 µM; AID 485346, 2010; actives 3% (n = 330,000);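 active means inhibition of at least 50% at 8 µM in the primary screen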
Target sequence (O15151 whole entry, looked up): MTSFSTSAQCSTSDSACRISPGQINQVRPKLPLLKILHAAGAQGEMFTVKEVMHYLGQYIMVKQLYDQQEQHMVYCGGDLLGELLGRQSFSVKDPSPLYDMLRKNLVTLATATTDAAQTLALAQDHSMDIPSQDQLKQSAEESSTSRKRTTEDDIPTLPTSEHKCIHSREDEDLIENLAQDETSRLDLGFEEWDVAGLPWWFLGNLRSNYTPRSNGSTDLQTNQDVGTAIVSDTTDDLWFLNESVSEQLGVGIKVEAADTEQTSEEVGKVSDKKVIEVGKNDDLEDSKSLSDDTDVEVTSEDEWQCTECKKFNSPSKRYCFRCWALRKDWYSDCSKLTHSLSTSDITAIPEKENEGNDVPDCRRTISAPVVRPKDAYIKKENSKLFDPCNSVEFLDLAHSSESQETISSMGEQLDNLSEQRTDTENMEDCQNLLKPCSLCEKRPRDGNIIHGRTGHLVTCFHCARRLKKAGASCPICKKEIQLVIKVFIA
Target sequence (Q00987 whole entry, looked up): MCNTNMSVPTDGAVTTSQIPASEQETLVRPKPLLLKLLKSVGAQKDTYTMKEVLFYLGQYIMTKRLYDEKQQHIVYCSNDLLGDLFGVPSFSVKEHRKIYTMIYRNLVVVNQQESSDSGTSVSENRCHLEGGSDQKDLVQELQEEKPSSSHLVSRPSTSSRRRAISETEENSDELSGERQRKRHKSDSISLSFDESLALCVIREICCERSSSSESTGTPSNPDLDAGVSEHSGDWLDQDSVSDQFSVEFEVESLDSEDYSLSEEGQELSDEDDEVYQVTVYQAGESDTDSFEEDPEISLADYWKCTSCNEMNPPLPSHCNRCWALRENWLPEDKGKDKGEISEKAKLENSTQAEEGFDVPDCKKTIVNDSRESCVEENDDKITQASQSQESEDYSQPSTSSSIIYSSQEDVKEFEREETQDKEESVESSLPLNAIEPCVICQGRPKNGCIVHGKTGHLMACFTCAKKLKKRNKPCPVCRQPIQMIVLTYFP
SKKanGAS inh = S. pyogenes SKKanGAS growth inhibitors in kanamycin, primary screen, streptokinase expression inhibitor project, SKKanGAS strain, BacTiter-Glo luminescence. 6 h. inhibition, % at 7.5 µM. actives 1.3% (n = 300,000);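 active means mean replicate score, as percent of positive control median, at least 50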;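 further: strain carries kanamycin resistance gene driven by streptokinase promoter and grows in 40 µg/ml kanamycin; loss of luminescence reflects streptokinase promoter inhibition or plain growth inhibition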
T cruzi repl = inhibitors of intracellular T. cruzi growth, primary screen, luminescence, NIH3T3 host cells; T. cruzi beta-gal in NIH3T3, 90 h; inhibition, % (test concentration not listed); actives 1.4% (n = 300,000); AID 1885, 2009;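 active means mean inhibition across valid replicates above about 55%, limit read from the data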;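 further: signal also drops with host cell toxicity which is not excluded here; higher percent means less beta-gal luminescence so fewer parasites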
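System – NIH/3T3 host cells with β-galactosidase reporter T. cruzi · Doses – single 50 nL compound addition per well in DMSO · Reagent – 5000 T. cruzi trypomastigotes/well · Medium – Low-serum DMEM with 2% FBS · Timing – ≥90 h infection period, 3 h prior cell attachment · Evaluation – parasite load inhibition, % · Technique – GalScreen luminescence, 60 min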
Hits are given with their value. In the library only some 5.7% were active in any assay of this set; here they are far more common.

How did COc1ccc(Nc2nc(-c3c[nH]c4ccccc34)cs2)cc1 do in these assays?
CSC inhib: inactive; Calb FLC: inactive; Mdm2-MdmX inh: inactive; SKKanGAS inh: inactive; T cruzi repl: inactive

Results for FC(F)(F)c1cccc(CN2CCC(c3cc(-c4cccs4)n[nH]3)CC2)c1 ?
Beta cell apopt: inactive; CSC inhib: inactive; Calb FLC: inactive; Mdm2-MdmX inh: inactive; SKKanGAS inh: inactive; T cruzi repl: 60.6

What do the screens show for `Cc1cc(C)n(-c2ccc(C(=O)OCC(=O)Nc3ccc([N+](=O)[O-])cc3)cc2)n1`?
Beta cell apopt: inactive; CSC inhib: inactive; Calb FLC: inactive; Mdm2-MdmX inh: inactive; SKKanGAS inh: inactive; T cruzi repl: inactive

What do the screens show for `Cc1cc2n(n1)C(c1cn(-c3ccccc3)nc1C)Nc1ccccc1-2` (configuration not stated)?
Beta cell apopt: inactive; CSC inhib: inactive; Calb FLC: inactive; Mdm2-MdmX inh: inactive; SKKanGAS inh: inactive; T cruzi repl: inactive

What do the screens show for `Cc1ccc(C(=O)CC(=O)COc2ccc(Cl)cc2)cc1`?
Beta cell apopt: inactive; CSC inhib: inactive; Calb FLC: 114; Mdm2-MdmX inh: inactive; SKKanGAS inh: 64; T cruzi repl: inactive

How did Cc1cc(OCC(=O)N2CCOCC2)ccc1NC(=O)c1ccccc1C do in these assays?
Beta cell apopt: inactive; CSC inhib: inactive; Calb FLC: inactive; Mdm2-MdmX inh: inactive; SKKanGAS inh: inactive; T cruzi repl: inactive

Results for CC(=O)N1c2ccc(Cl)cc2C2C=CCC2C1c1cccc2ccccc12 (configuration not stated) ?
Beta cell apopt: inactive; CSC inhib: 78

Results for CCSc1nc(-c2ccc(OC)cc2)cc(-c2ccccc2)c1C#N ?
Beta cell apopt: inactive; CSC inhib: inactive; Calb FLC: inactive; Mdm2-MdmX inh: inactive; SKKanGAS inh: inactive; T cruzi repl: inactive

Results for CCOC(=O)c1c(C)[nH]c(C(C)=NNC(=O)c2cccs2)c1C ?
Beta cell apopt: inactive; CSC inhib: inactive; Mdm2-MdmX inh: inactive

What do the screens show for `COc1ccc(CCNC(=O)C(CCC(N)=O)NS(=O)(=O)c2ccc(Cl)cc2)cc1OC` (configuration not stated)?
Beta cell apopt: inactive; CSC inhib: inactive; Calb FLC: inactive; Mdm2-MdmX inh: inactive; SKKanGAS inh: inactive; T cruzi repl: inactive

How did Cc1c(C)n(Cc2ccccc2)c2ccc(C(=O)OCCCN(C)C)cc12 do in these assays?
Beta cell apopt: inactive; CSC inhib: inactive; Calb FLC: inactive; Mdm2-MdmX inh: inactive; SKKanGAS inh: inactive; T cruzi repl: 61

What do the screens show for `Cc1cc(C)nc(NNS(=O)(=O)c2c(F)cc(F)cc2Br)n1`?
Beta cell apopt: inactive; CSC inhib: inactive; Mdm2-MdmX inh: inactive

How did O=C(NC(=S)Nc1cccc(Cl)c1N1CCCCC1)c1ccco1 do in these assays?
Beta cell apopt: inactive; CSC inhib: 77; Calb FLC: inactive; Mdm2-MdmX inh: inactive; SKKanGAS inh: inactive; T cruzi repl: inactive

Results for CC(=O)N1CCc2cc(S(=O)(=O)C(C)CC(=O)Nc3ccc(OC(F)(F)F)cc3)ccc21 (configuration not stated) ?
Beta cell apopt: inactive; CSC inhib: inactive; Calb FLC: inactive; Mdm2-MdmX inh: inactive; SKKanGAS inh: inactive; T cruzi repl: inactive

What do the screens show for `CC(=O)OCC1=C(C(=O)O)N2C(=O)C(NC(=O)CCn3nc(C)c(Cl)c3C)C2SC1` (configuration not stated)?
Beta cell apopt: inactive; CSC inhib: inactive; Calb FLC: inactive; Mdm2-MdmX inh: inactive; SKKanGAS inh: 95; T cruzi repl: inactive

What do the screens show for `CN(CC(=O)Nc1ccccc1Br)C(=O)CNC(=O)c1ccc(Oc2ccccc2)cc1`?
CSC inhib: inactive; Calb FLC: inactive; Mdm2-MdmX inh: inactive; SKKanGAS inh: inactive; T cruzi repl: inactive

Results for Cc1ccc(OCC(=O)N/N=C\c2ccc(C)o2)c([N+](=O)[O-])c1 ?
Calb FLC: inactive; SKKanGAS inh: inactive; T cruzi repl: inactive

What do the screens show for `CN(C)CCOc1ccc(/C(=C(/CCCl)c2ccccc2)c2ccccc2)cc1`?
Mdm2-MdmX inh: inactive; SKKanGAS inh: 101; T cruzi repl: 62

Bioassay records: PubChem, several laboratories
